Variants at the floor of the assay were thinned out.
B1: tRNA (parent)
chain: GUUCCGUUGGCGUAAUGGUAACGCGUCUCCCUCCUAAGGAGAAGACUGCGGGUUCGAGUCCCGUACGGAACG

Variants of: B1
Test: yeast fitness relative to wild type (ratio to wild type); higher = fitter; tRNA-Arg(CCU), competitive growth, 37 C, YPD
Method in brief: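 The tRNA-Arg(CCU) gene variants were made by chemical synthesis with a 3% per-site mutation rate at 69 sites and inserted at the native genomic locus of Saccharomyces cerevisiae. After pooling, the strains were competed in YPD at 37°C for 24 hours in six parallel replicates. Gene amplicons from the start population and each end population were read by 100-nucleotide paired-end sequencing, and Darwinian fitness relative to wild type was taken from genotype frequency changes. Genotypes needed ≥ 100 starting reads, and estimates < 0.5 were set to 0.5.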
In the case of GUUCCGUUGGCGUAAUGGUAACGCGUCUCCCUCCUAAGGAGAAGACUGCGGGUCCGAGUCCCGUACGAAACG, the yeast fitness is reported as 0.937.
In the case of GUUCCGUUGGCGUAAUGGUAACGCGUCUCCCUCCUAAGGAGAAGACUGCGGCUUCAAGUCCCGUACGGAACG, the yeast fitness is reported as 0.689.
Variant GUUCCGUUGGCGUAAUGGUAACGCGUCUCCCUCCUAAGGAGAAGACUGCGGGAUCGAGUCCCGUACGGUACG has a yeast fitness of 0.891.
With GUUCCGUUGGCGUAAUGGUAACGCGUCUCCCUCCUAAGGAGAAGACUGCGGGAUCGAGUCCCGUACGGCACG the yeast fitness was 0.622.
In the case of GUUCCGUUGGCGUAAUGGUAACGCGUCUCCCUCCUAAGGAGAAGACUGCGGGUGCGAGUCCCGUCCGGAACG, the yeast fitness is reported as 0.606.
Work on GUUCCGUUGGCGUAAUGGUAACGCGUCUCCCUCCUAAGGAGAAGACUGCGGGUUGGAGACCCGUACGGAGCG yielded a yeast fitness of 0.731.
In the case of GUUCCGUUGGCGUAAUGGUAACGCGUCUCCCUCCUAAGGAGAAGACUGCGGGUUAGAGUCCCGUACGCAACG, the yeast fitness is reported as 0.674.
For GUUCCGUUGGCGUAAUGGUAACGCGUCUCCCUCCUAAGGAGAAGACUGCGGGUCCGAGUCCCGUAUGGAACG, the yeast fitness was 0.767.
In the case of GUUCCGUUGGCGUAAUGGUAACGCGUCUCCCUCCUAAGGAGAAGACUGCGGGUCCGAGUCCCGUAUGGUACG, the yeast fitness is reported as 0.62.
GUUCCGUUGGCGUAAUGGUAACGCGUCUCCCUCCUAAGGAGAAGACUGCGGGUUUGAAUCCCGUACGGAACG showed a yeast fitness of 0.642.
With GUUCCGUUGGCGUAAUGGUAACGCGUCUCCCUCCUAAGGAGAAGACUGCGGCUUCGAGUCCCAUGCGGAACG the yeast fitness was ≤ 0.5.
Variant GUUCCGUUGGCGUAAUGGUAACGCGUCUCCCUCCUAAGGAGAAGACUGCGGGUUCAAAUCCCGUACCGAACG has a yeast fitness of 0.679.
With GUUCCGUUGGCGUAAUGGUAACGCGUCUCCCUCCUAAGGAGAAGACUGCGGGUUAGAGUCCCGUCCGGAACG the yeast fitness was 0.603.
Variant GUUCCGUUGGCGUAAUGGUAACGCGUCUCCCUCCUAAGGAGAAGACUGCGGGUCCGAGUCCCGCACGGAACG has a yeast fitness of 0.758.
GUUCCGUUGGCGUAAUGGUAACGCGUCUCCCUCCUAAGGAGAAGACUGCGGGCUCGAGUCCCGUAUGGAACG gave a yeast fitness of 0.814.
Variant GUUCCGUUGGCGUAAUGGUAACGCGUCUCCCUCCUAAGGAGAAGACUGCGGGUUGGAGUACCGUACGGAACG has a yeast fitness of 0.536.
In the case of GUUCCGUUGGCGUAAUGGUAACGCGUCUCCCUCCUAAGGAGAAGACUGCGGGGUCGAGCCCCGUAUGGAACG, the yeast fitness is reported as ≤ 0.5.
Variant GUUCCGUUGGCGUAAUGGUAACGCGUCUCCCUCCUAAGGAGAAGACUGCGGGUUCAAGUCCCGUUCGGAACG has a yeast fitness of 0.978.
In the case of GUUCCGUUGGCGUAAUGGUAACGCGUCUCCCUCCUAAGGAGAAGACUGCGGGUCCGAGUCCUGUACGGAACG, the yeast fitness is reported as 0.815.
For GUUCCGUUGGCGUAAUGGUAACGCGUCUCCCUCCUAAGGAGAAGACUGCGGGAUCCAGUCCCGUACGGAACG, the yeast fitness was ≤ 0.5.
GUUCCGUUGGCGUAAUGGUAACGCGUCUCCCUCCUAAGGAGAAGACUGCGGGUUCAAGUGCCGUACGGAACG showed a yeast fitness of 0.681.
With GUUCCGUUGGCGUAAUGGUAACGCGUCUCCCUCCUAAGGAGAAGACUGCGGCCUCGAGUCCCGUACGGAACG the yeast fitness was ≤ 0.5.
GUUCCGUUGGCGUAAUGGUAACGCGUCUCCCUCCUAAGGAGAAGACUGCGGGUUCAGGUCCCGUACGGAACG gave a yeast fitness of 0.905.
For GUUCCGUUGGCGUAAUGGUAACGCGUCUCCCUCCUAAGGAGAAGACUGCGGGUUCACGUCCCGUACGGAACG, the yeast fitness was 0.699.
With GUUCCGUUGGCGUAAUGGUAACGCGUCUCCCUCCUAAGGAGAAGACUGCGGGUCCGAAUCCCGUACGGAACG the yeast fitness was 0.834.
In the case of GUUCCGUUGGCGUAAUGGUAACGCGUCUCCCUCCUAAGGAGAAGACUGCGGGUUAGAGUCCCGCACGGAACG, the yeast fitness is reported as 0.623.
With GUUCCGUUGGCGUAAUGGUAACGCGUCUCCCUCCUAAGGAGAAGACUGCGGGAUCGAAUCCCGUACGUAACG the yeast fitness was ≤ 0.5.
With GUUCCGUUGGCGUAAUGGUAACGCGUCUCCCUCCUAAGGAGAAGACUGCGGGUUUGAGUCCCGUAAGGAACG the yeast fitness was 0.656.
GUUCCGUUGGCGUAAUGGUAACGCGUCUCCCUCCUAAGGAGAAGACUGCGGGGUCCAGUCCCGUACCGAACG showed a yeast fitness of 0.605.
For GUUCCGUUGGCGUAAUGGUAACGCGUCUCCCUCCUAAGGAGAAGACUGCGGGUUGGAGUCCCGUCCAGAACG, the yeast fitness was ≤ 0.5.
GUUCCGUUGGCGUAAUGGUAACGCGUCUCCCUCCUAAGGAGAAGACUGCGGGAUCGAGUCCCGUACAGAACG showed a yeast fitness of 0.686.
GUUCCGUUGGCGUAAUGGUAACGCGUCUCCCUCCUAAGGAGAAGACUGCGGGUCCGAGUCCCGUACGGAUCG showed a yeast fitness of 0.869.
For GUUCCGUUGGCGUAAUGGUAACGCGUCUCCCUCCUAAGGAGAAGACUGCGGGUUAGAGUCCCGUACGGAUCG, the yeast fitness was 0.658.
With GUUCCGUUGGCGUAAUGGUAACGCGUCUCCCUCCUAAGGAGAAGACUGCGGGUUUGAACCCUGUACGGAACG the yeast fitness was ≤ 0.5.
With GUUCCGUUGGCGUAAUGGUAACGCGUCUCCCUCCUAAGGAGAAGACUGCGGGUGCGAGUCCCGUACGGAUCG the yeast fitness was 0.678.
For GUUCCGUUGGCGUAAUGGUAACGCGUCUCCCUCCUAAGGAGAAGACUGCGGGUACGAGUCGCGUACGGAACG, the yeast fitness was 0.63.
For GUUCCGUUGGCGUAAUGGUAACGCGUCUCCCUCCUAAGGAGAAGACUGCGGGUUCAAGUCCCGUACUGAACG, the yeast fitness was 0.99.
Variant GUUCCGUUGGCGUAAUGGUAACGCGUCUCCCUCCUAAGGAGAAGACUGCGGGUUUGAGUCCCGCACGGAACG has a yeast fitness of 0.873.
For GUUCCGUUGGCGUAAUGGUAACGCGUCUCCCUCCUAAGGAGAAGACUGCGGGUUUGAGUCACGUACGAAACG, the yeast fitness was ≤ 0.5.
Variant GUUCCGUUGGCGUAAUGGUAACGCGUCUCCCUCCUAAGGAGAAGACUGCGGCUUCGAGUCCCGUACGGAGCG has a yeast fitness of 0.637.
GUUCCGUUGGCGUAAUGGUAACGCGUCUCCCUCCUAAGGAGAAGACUGCGGGUUUGUGUCCCGUACGGAACG showed a yeast fitness of 0.634.
Variant GUUCCGUUGGCGUAAUGGUAACGCGUCUCCCUCCUAAGGAGAAGACUGCGGCUUCGAGGCCCGUACGGAACG has a yeast fitness of 0.538.
In the case of GUUCCGUUGGCGUAAUGGUAACGCGUCUCCCUCCUAAGGAGAAGACUGCGGCUUCGAGACCCGUACGGAACG, the yeast fitness is reported as 0.598.
For GUUCCGUUGGCGUAAUGGUAACGCGUCUCCCUCCUAAGGAGAAGACUGCGGGUUUGAGUCCCGUACCGAACG, the yeast fitness was 0.677.
Work on GUUCCGUUGGCGUAAUGGUAACGCGUCUCCCUCCUAAGGAGAAGACUGCGGGAUCGCGUCCCGUACGGAACG yielded a yeast fitness of 0.623.
GUUCCGUUGGCGUAAUGGUAACGCGUCUCCCUCCUAAGGAGAAGACUGCGGGUUGGAGUCCCGUACGCAACG gave a yeast fitness of 0.624.
GUUCCGUUGGCGUAAUGGUAACGCGUCUCCCUCCUAAGGAGAAGACUGCGGGUUGAAGUCCCGUACGGAACG gave a yeast fitness of 0.628.
GUUCCGUUGGCGUAAUGGUAACGCGUCUCCCUCCUAAGGAGAAGACUGCGGGUUCAAGUCCCGUACGCAACG showed a yeast fitness of 0.838.
For GUUCCGUUGGCGUAAUGGUAACGCGUCUCCCUCCUAAGGAGAAGACUGCGGGUUUGAGUCGGGUACGGAACG, the yeast fitness was 0.629.
GUUCCGUUGGCGUAAUGGUAACGCGUCUCCCUCCUAAGGAGAAGACUGCGGGUUGGAGUCUCGUACGGAACG showed a yeast fitness of 0.743.
GUUCCGUUGGCGUAAUGGUAACGCGUCUCCCUCCUAAGGAGAAGACUGCGGGUUAGAGUCCCCUACGGAACG showed a yeast fitness of 0.603.
In the case of GUUCCGUUGGCGUAAUGGUAACGCGUCUCCCUCCUAAGGAGAAGACUGCGGGUGCGAGUCCCCUACGGAACG, the yeast fitness is reported as ≤ 0.5.
With GUUCCGUUGGCGUAAUGGUAACGCGUCUCCCUCCUAAGGAGAAGACUGCGGGUUAGAGUCCGGUACGGAACG the yeast fitness was 0.543.
In the case of GUUCCGUUGGCGUAAUGGUAACGCGUCUCCCUCCUAAGGAGAAGACUGCGGGUUUGAGUCCCGAAAGGAACG, the yeast fitness is reported as ≤ 0.5.
With GUUCCGUUGGCGUAAUGGUAACGCGUCUCCCUCCUAAGGAGAAGACUGCGGGUUAGCGUCCCGUAUGGAACG the yeast fitness was ≤ 0.5.
With GUUCCGUUGGCGUAAUGGUAACGCGUCUCCCUCCUAAGGAGAAGACUGCGGGAUUGAGUCCCGUACGGAACG the yeast fitness was 0.545.
For GUUCCGUUGGCGUAAUGGUAACGCGUCUCCCUCCUAAGGAGAAGACUGCGGGUUCAAGUCCCGUACGGCUCG, the yeast fitness was 0.825.
With GUUCCGUUGGCGUAAUGGUAACGCGUCUCCCUCCUAAGGAGAAGACUGCGGGUCCAAGUCCCGUACGGAACG the yeast fitness was 0.788.
Work on GUUCCGUUGGCGUAAUGGUAACGCGUCUCCCUCCUAAGGAGAAGACUGCGGGUGCGAGUCCCGUACGGUACG yielded a yeast fitness of 0.648.
In the case of GUUCCGUUGGCGUAAUGGUAACGCGUCUCCCUCCUAAGGAGAAGACUGCGGGAUCGAGACCCGUACGGAACG, the yeast fitness is reported as 0.664.
GUUCCGUUGGCGUAAUGGUAACGCGUCUCCCUCCUAAGGAGAAGACUGCGGGUUCAAGUCCCGUACGGUACG showed a yeast fitness of 1.01.
Work on GUUCCGUUGGCGUAAUGGUAACGCGUCUCCCUCCUAAGGAGAAGACUGCGGGUUUGAGUCCCGUACGGCACG yielded a yeast fitness of 0.762.
With GUUCCGUUGGCGUAAUGGUAACGCGUCUCCCUCCUAAGGAGAAGACUGCGGGUUGGUGUCCCGUACGGAACG the yeast fitness was 0.633.
Variant GUUCCGUUGGCGUAAUGGUAACGCGUCUCCCUCCUAAGGAGAAGACUGCGGGUUGGAGUCCCGUACGGUACG has a yeast fitness of 0.636.
Work on GUUCCGUUGGCGUAAUGGUAACGCGUCUCCCUCCUAAGGAGAAGACUGCGGGUUGGAGUCCCGUACGGGACG yielded a yeast fitness of 0.627.
In the case of GUUCCGUUGGCGUAAUGGUAACGCGUCUCCCUCCUAAGGAGAAGACUGCGGGUUUGAGUCCCGUUCGGAACG, the yeast fitness is reported as 0.794.
With GUUCCGUUGGCGUAAUGGUAACGCGUCUCCCUCCUAAGGAGAAGACUGCGGGUACGAGUCGCGUUCGGAACG the yeast fitness was ≤ 0.5.
Work on GUUCCGUUGGCGUAAUGGUAACGCGUCUCCCUCCUAAGGAGAAGACUGCGGGGUCGAGUCCCGUUCGGAACG yielded a yeast fitness of 0.635.
Variant GUUCCGUUGGCGUAAUGGUAACGCGUCUCCCUCCUAAGGAGAAGACUGCGGGUUCAAGCCCCGUCCGGAACG has a yeast fitness of 0.738.
Work on GUUCCGUUGGCGUAAUGGUAACGCGUCUCCCUCCUAAGGAGAAGACUGCGGGGUCGAGUCCCGUAUGGAACG yielded a yeast fitness of 0.604.
Variant GUUCCGUUGGCGUAAUGGUAACGCGUCUCCCUCCUAAGGAGAAGACUGCGGGUUGGCGUCACGUAUGGAACG has a yeast fitness of 0.544.
With GUUCCGUUGGCGUAAUGGUAACGCGUCUCCCUCCUAAGGAGAAGACUGCGGGUUCAAGUCCCGUACGGAUCG the yeast fitness was 0.918.
Variant GUUCCGUUGGCGUAAUGGUAACGCGUCUCCCUCCUAAGGAGAAGACUGCGGGCUCGAGUCCCGUACGGCACG has a yeast fitness of 0.881.
GUUCCGUUGGCGUAAUGGUAACGCGUCUCCCUCCUAAGGAGAAGACUGCGGGUUUGAGUCCGGUACGGAACG gave a yeast fitness of 0.739.
For GUUCCGUUGGCGUAAUGGUAACGCGUCUCCCUCCUAAGGAGAAGACUGCGGGUUUGAGUCUCGUACGGAACG, the yeast fitness was 0.75.

— the RNAGym collection of RNA variant scans (doi:10.1126/science.aae0568)
